Data as given in ChEMBL document CHEMBL5674869, “The Histone Methyltransferase Inhibitor A-366 Uncovers a Role for G9a/GLP in the Epigenetics of Leukemia” (PLoS One, 2015).
Calls of active or inactive are those of the source. The calls are words filed in the database; no cut-off is given here.

Key:
[1] = test system: MOLT-16; experiment: Antiproliferative activity against human MOLT-16 cells at EC50 after 5 days by Cell-Titer-Glo assay; assay type: functional, cell-based; conditions: time 5.0 day
Method in brief: (§1)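 ATCC tumor lines were grown in their recommended media with 10% FBS and STR-authenticated. Cells were exposed to compound for the stated number of days. Viable cells were read by CellTiter-Glo endpoint. Inhibition was the ratio of treated to untreated wells, with cell-free wells set as 100% inhibition. The EC50 was taken from the dose response.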

[2] = test system: KMS-12-BM; experiment: Antiproliferative against human KMS-12-BM cells after 5 days by Cell-Titer Glo assay; assay type: functional, cell-based; conditions: 120 h; method in brief: as §1
[3] = target: T1, Histone-lysine N-methyltransferase EHMT2 (Homo sapiens) (UniProt Q96KQ7); experiment: Inhibition of G9a in human HT-1080 cells assessed as decrease in […] levels after 2 days by AlphaLisa assay; assay type: cell-based; conditions: time 2.0 day
T1 sequence (whole entry): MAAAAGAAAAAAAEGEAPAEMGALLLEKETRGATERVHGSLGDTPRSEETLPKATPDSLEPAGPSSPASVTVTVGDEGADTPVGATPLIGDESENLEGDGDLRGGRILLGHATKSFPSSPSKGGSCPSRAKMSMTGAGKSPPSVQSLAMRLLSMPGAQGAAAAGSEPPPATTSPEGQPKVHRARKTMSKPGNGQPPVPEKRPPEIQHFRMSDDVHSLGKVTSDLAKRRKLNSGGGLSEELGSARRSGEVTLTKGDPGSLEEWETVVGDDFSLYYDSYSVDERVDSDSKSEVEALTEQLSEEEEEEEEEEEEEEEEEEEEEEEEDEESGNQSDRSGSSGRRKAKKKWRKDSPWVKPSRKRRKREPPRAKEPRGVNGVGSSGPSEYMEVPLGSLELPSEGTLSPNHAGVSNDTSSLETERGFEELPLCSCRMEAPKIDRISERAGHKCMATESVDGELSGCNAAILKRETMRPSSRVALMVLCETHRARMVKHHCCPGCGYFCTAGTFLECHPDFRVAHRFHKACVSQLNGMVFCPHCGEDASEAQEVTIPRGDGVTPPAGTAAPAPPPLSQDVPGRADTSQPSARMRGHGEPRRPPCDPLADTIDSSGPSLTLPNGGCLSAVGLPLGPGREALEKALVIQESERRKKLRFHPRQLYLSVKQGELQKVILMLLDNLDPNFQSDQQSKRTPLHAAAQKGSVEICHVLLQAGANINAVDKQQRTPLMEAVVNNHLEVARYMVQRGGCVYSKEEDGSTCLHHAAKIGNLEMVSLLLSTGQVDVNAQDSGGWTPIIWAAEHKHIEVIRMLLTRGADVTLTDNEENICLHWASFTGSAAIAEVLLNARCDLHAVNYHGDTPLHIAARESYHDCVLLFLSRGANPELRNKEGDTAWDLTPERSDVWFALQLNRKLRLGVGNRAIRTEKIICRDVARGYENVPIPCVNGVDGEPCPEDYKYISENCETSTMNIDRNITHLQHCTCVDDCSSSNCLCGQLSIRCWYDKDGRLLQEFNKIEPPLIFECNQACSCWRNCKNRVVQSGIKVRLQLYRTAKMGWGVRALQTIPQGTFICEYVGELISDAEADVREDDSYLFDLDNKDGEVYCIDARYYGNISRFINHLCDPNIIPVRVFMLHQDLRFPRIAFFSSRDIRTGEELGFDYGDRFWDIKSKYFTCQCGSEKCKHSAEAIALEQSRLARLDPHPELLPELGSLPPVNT
Method in brief: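 HT-1080 cells treated 2 days with compound over a concentration range. Viability read by CellTiter-Glo; H3K9me2 measured by AlphaLISA and normalized to viability. % inhibition calculated relative to untreated cells set as 0%.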

[4] = test system: NCI-H661; experiment: Antiproliferative against human NCI-H661 cells after 5 days by Cell-Titer Glo assay; assay type: functional, cell-based; conditions: NCI-H661, 120 h; method in brief: as §1
[5] = test system: KMS-11; experiment: Antiproliferative against human KMS-11 cells after 5 days by Cell-Titer Glo assay; assay type: functional, cell-based; conditions: KMS-11, 120 h; method in brief: as §1
[6] = test system: Calu-1; experiment: Antiproliferative against human Calu-1 cells after 5 days by Cell-Titer Glo assay; assay type: functional, cell-based; conditions: Calu-1, 120 h; method in brief: as §1
[7] = test system: G-401; experiment: Antiproliferative against human G-401 cells after 7 days by Cell-Titer Glo assay; assay type: functional, cell-based; conditions: G-401, 168 h; method in brief: as §1
[8] = test system: RS4-11; experiment: Antiproliferative against human RS4-11 cells after 5 days by Cell-Titer Glo assay; assay type: functional, cell-based; conditions: RS4-11, 120 h; method in brief: as §1
[9] = test system: SK-N-MC; experiment: Antiproliferative against human SK-N-MC cells after 7 days by Cell-Titer Glo assay; assay type: functional, cell-based; conditions: 168 h; method in brief: as §1
[10] = test system: Mus musculus; experiment: Decrease in H3K9me2 level in SCID/beige mouse tumor xenografted with human MV4-11 cells at 30 mg/kg/day via osmotic-mini pump for 14 days by alphaLisa assay; assay type: functional, organism-based; conditions: Neoplasm, time 14.0 day
Method in brief: (§2)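 Female SCID-beige mice, 6–8 weeks old, received 5 x 10^6 MV4;11 cells in 50% Matrigel subcutaneously in the flank. At about 200 mm3, compound was given at 30 mg/kg/day by osmotic mini-pump in 98% PEG-400/2% Tween-80. In the PK/PD arm, tumors were harvested at the stated day and H3K9me2 was measured by AlphaLISA relative to vehicle.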

[11] = test system: PA-1; experiment: Antiproliferative against human PA-1 cells after 7 days by Cell-Titer Glo assay; assay type: functional, cell-based; conditions: PA-1, 168 h; method in brief: as §1
[12] = test system: RPMI-8226; experiment: Antiproliferative against human RPMI-8226 cells after 5 days by Cell-Titer Glo assay; assay type: functional, cell-based; conditions: RPMI-8226, 120 h; method in brief: as §1
[13] = Antiproliferative against human tsA201 cells after 7 days by Cell-Titer Glo assay; assay type: functional, cell-based; conditions: tsA201, 168 h; method in brief: as §1
[14] = test system: Daoy; experiment: Antiproliferative against human Daoy cells after 7 days by Cell-Titer Glo assay; assay type: functional, cell-based; conditions: 168 h; method in brief: as §1
[15] = test system: L-363; experiment: Antiproliferative against human L-363 cells after 5 days by Cell-Titer Glo assay; assay type: functional, cell-based; conditions: L-363, 120 h; method in brief: as §1
[16] = test system: HT-1080; experiment: Antiproliferative activity against human HT-1080 cells upto 10 uM after 5 days by Cell-Titer-Glo assay; assay type: functional, cell-based; conditions: time 5.0 day; method in brief: as §1
[17] = test system: CWR22R; experiment: Antiproliferative against human 22RV1 cells after 5 days by Cell-Titer Glo assay; assay type: functional, cell-based; conditions: 22Rv1, 120 h; method in brief: as §1
[18] = test system: NCI-H2009; experiment: Antiproliferative against human NCI-H2009 cells after 5 days by Cell-Titer Glo assay; assay type: functional, cell-based; conditions: NCI-H2009, 120 h; method in brief: as §1
[19] = test system: U2OS; experiment: Antiproliferative against human U2OS cells after 7 days by Cell-Titer Glo assay; assay type: functional, cell-based; conditions: 168 h; method in brief: as §1
[20] = test system: HT-1080; experiment: Antiproliferative against human HT-1080 cells after 5 days by Cell-Titer Glo assay; assay type: functional, cell-based; conditions: HT-1080, 120 h; method in brief: as §1
[21] = test system: MOLT-16; experiment: Antiproliferative against human MOLT-16 cells after 5 days by Cell-Titer Glo assay; assay type: functional, cell-based; conditions: MOLT-16, 120 h; method in brief: as §1
[22] = test system: IMR-32; experiment: Antiproliferative against human IMR-32 cells after 7 days by Cell-Titer Glo assay; assay type: functional, cell-based; conditions: IMR-32, 168 h; method in brief: as §1
[23] = test system: K562; experiment: Antiproliferative against human K562 cells after 5 days by Cell-Titer Glo assay; assay type: functional, cell-based; conditions: K562, 120 h; method in brief: as §1
[24] = test system: Mus musculus; experiment: Decrease in H3K9me2 level in SCID/beige mouse tumor xenografted with human MV4-11 cells at 30 mg/kg/day via osmotic-mini pump for 7 days by alphaLisa assay; assay type: functional, organism-based; conditions: Neoplasm, time 7.0 day; method in brief: as §2

| SMILES | Activity [1] | EC50 [2] [µM] | inhibition [3] | EC50 [4] [µM] | EC50 [5] [µM] | EC50 [6] [µM] | EC50 [7] [µM] | EC50 [8] [µM] | EC50 [9] [µM] | EC50 [11] [µM] | EC50 [12] [µM] | EC50 [13] [µM] | EC50 [14] [µM] | EC50 [15] [µM] | EC50 [17] [µM] | EC50 [18] [µM] | EC50 [19] [µM] | EC50 [20] [µM] | EC50 [21] [µM] | EC50 [22] [µM] | other results |
| --- | --- | --- | --- | --- | --- | --- | --- | --- | --- | --- | --- | --- | --- | --- | --- | --- | --- | --- | --- | --- | --- |
| COc1cc2c(cc1OCCCN1CCCC1)N=C(N)C21CCC1 | inactive | > 10 | Active | > 10 | > 10 | > 10 | > 10 | > 10 | > 10 | > 10 | > 10 | > 10 | > 10 | > 10 | > 10 | > 10 | > 10 | > 10 | > 10 | > 10 | inhibition [10]: Active; Activity [16]: inactive; EC50 [23]: > 10 µM; inhibition [24]: Active |
| COc1cc2c(NC3CCN(C(C)C)CC3)nc(C3CCCCC3)nc2cc1OCCCN1CCCC1 | Active | 4.4 | Active | 4.9 | 4 | 1.3 | 0.4 | 3.1 | 0.2 | 0.2 | 5.1 | > 10 | 0.1 | 3.9 | 0.2 | 3.9 | 0.5 | 0.5 | 0.2 | > 10 | EC50 [23]: 5.3 µM |
